Source: ChEMBL document CHEMBL3526003, “Pharmacokinetics of the monohydroxy derivative of oxcarbazepine and its enantiomers after a single intravenous dose given as racemate compared with a single oral dose of oxcarbazepine” (Drug Metab Dispos, 2011)

Assays:
[1] = Drug excretion in human urine assessed as total amount of drug eliminated treated with oxcarbazepine at 300 mg, po administered as one-film coated tablet by high-performance liquid chromatography; assay type: ADME, organism-based; settings: read-out: Ae
Procedure, shortened: (§1)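 300 mg oral tablet given to 12 healthy adults. Urine was collected in fractions up to 72 h and kept at 2–8 °C, then frozen at -20 °C. Analytes were measured by HPLC before and after β-glucuronidase hydrolysis (pH 6.7, 37 °C, about 15 h). Renal clearance was Ae/plasma AUC. Urinary terminal half-life came from log-linear slopes between 4–18 h and 40–64 h.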

[2] = Terminal half life in human urine treated with monohydroxy derivative of OXC at 250 mg, iv administered as infusion over 30 mins by high-performance liquid chromatography; assay type: ADME, organism-based; settings: read-out: beta t1/2 (converted)
Procedure, shortened: (§2)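 250 mg racemic MHD infused intravenously over 30 min to 12 healthy adults. Plasma was drawn at 0 to 30 min and up to 72 h, and urine was fractionated to 72 h. Enantioselective HPLC was used. Renal clearance was Ae/AUC; Vss was CL_T·MRT (AUMC/AUC). Urinary half-life came from log-linear slopes between 4–18 h and 40–64 h.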

[3] = Terminal half life in human urine treated with oxcarbazepine at 300 mg, po administered as one-film coated tablet by high-performance liquid chromatography; assay type: ADME, organism-based; settings: read-out: beta t1/2 (converted); procedure, shortened: as §1
[4] = Total plasma clearance in human at 250 mg, iv administered as single dose by high-performance liquid chromatography; assay type: ADME, organism-based
Procedure, shortened: (§3)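 Pilot study: single intravenous racemic MHD at 150, 200 or 250 mg, one subject per dose. Plasma was sampled to 72 h and analysed by HPLC. Total plasma clearance was computed as Dose/AUC, with AUC from the linear trapezoidal rule.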

[5] = Renal clearance in human at 150 mg, iv administered as single dose by high-performance liquid chromatography; assay type: ADME, organism-based, Kidney; settings: in vivo
Procedure, shortened: (§4)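 Pilot ascending-dose study: one subject per level received single intravenous racemic MHD (150, 200, 250 mg). Urine was pooled 0–72 h, and unchanged drug was measured by HPLC as percent of dose excreted. Renal clearance was the amount excreted unchanged divided by plasma AUC.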

[6] = Drug excretion in human urine assessed as total amount of drug eliminated at 200 mg, iv administered as single dose measured for 72 hrs post-dose by high-performance liquid chromatography; assay type: ADME, organism-based; settings: read-out: Ae; procedure, shortened: as §4
[7] = Total plasma clearance in human at 150 mg, iv administered as single dose by high-performance liquid chromatography; assay type: ADME, organism-based; procedure, shortened: as §3
[8] = Drug excretion in human urine assessed as total amount of drug eliminated at 150 mg, iv administered as single dose measured for 72 hrs post-dose by high-performance liquid chromatography; assay type: ADME, organism-based; settings: read-out: Ae; procedure, shortened: as §4
[9] = AUC in human at 250 mg, iv administered as infusion over 30 mins by non-enantiospecific assay based high-performance liquid chromatography; assay type: ADME, organism-based; design: time < 0.5 hr, dose 250 mg, route intravenous; settings: plasma
Procedure, shortened: (§5)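 Crossover of 12 healthy adults: 250 mg racemic MHD infused intravenously over 30 min versus a 300 mg oral tablet, with at least one week of washout. Plasma MHD was measured by non-enantioselective HPLC-UV at 210 nm after C18 solid-phase extraction (LOQ 0.1 µmol/L). Bioavailability f was the dose-corrected ratio of oral to intravenous AUC.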

[10] = AUC (0 to 72 hrs) in human at 250 mg, iv administered as single dose by high-performance liquid chromatography; assay type: ADME, organism-based; design: dose 250 mg, time < 72 hr, route intravenous; settings: plasma
Procedure, shortened: (§6)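 Pilot ascending-dose study: one healthy subject per level received 150, 200 or 250 mg racemic MHD intravenously as a single dose. Plasma was sampled to 72 h and assayed by non-enantioselective and enantioselective HPLC. AUC(0-72h) was computed by the linear trapezoidal method.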

[11] = Renal clearance in human at 250 mg, iv administered as single dose by high-performance liquid chromatography; assay type: ADME, organism-based, Kidney; settings: in vivo; procedure, shortened: as §4
[12] = Renal clearance in human at 200 mg, iv administered as single dose by high-performance liquid chromatography; assay type: ADME, organism-based, Kidney; settings: in vivo; procedure, shortened: as §4
[13] = AUC (0 to 72 hrs) in human at 150 mg, iv administered as single dose by high-performance liquid chromatography; assay type: ADME, organism-based; design: dose 150 mg, time < 72 hr, route intravenous; settings: plasma; procedure, shortened: as §6
[14] = Drug excretion in human urine assessed as total amount of drug eliminated at 250 mg, iv administered as single dose measured for 72 hrs post-dose by high-performance liquid chromatography; assay type: ADME, organism-based; settings: read-out: Ae; procedure, shortened: as §4
[15] = Total plasma clearance in human at 200 mg, iv administered as single dose by high-performance liquid chromatography; assay type: ADME, organism-based; procedure, shortened: as §3
[16] = AUC (0 to 72 hrs) in human at 200 mg, iv administered as single dose by high-performance liquid chromatography; assay type: ADME, organism-based; design: dose 200 mg, time < 72 hr, route intravenous; settings: plasma; procedure, shortened: as §6
[17] = Total plasma clearance in human treated with monohydroxy derivative of OXC at 150 mg, iv administered as single dose by high-performance liquid chromatography; assay type: ADME, organism-based; procedure, shortened: as §3
[18] = AUC (0 to 72 hrs) in human treated with monohydroxy derivative of OXC at 150 mg, iv administered as single dose by high-performance liquid chromatography; assay type: ADME, organism-based; design: dose 150 mg, time < 72 hr, route intravenous; settings: plasma; procedure, shortened: as §6
[19] = Renal clearance in human treated with oxcarbazepine at 300 mg, po administered as one-film coated tablet by high-performance liquid chromatography; assay type: ADME, organism-based, Kidney; settings: in vivo; procedure, shortened: as §1
[20] = Apparent terminal half life in human plasma treated with monohydroxy derivative of OXC at 250 mg, iv administered as infusion over 30 mins by high-performance liquid chromatography; assay type: ADME, organism-based; settings: read-out: betat1/2(app) (converted)
Procedure, shortened: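 Healthy adult volunteers (6 male, 6 female), randomized two-way crossover with at least one week washout; single 250 mg racemic MHD infused i.v. over 30 min. Heparinized plasma sampled 0–30 min then 1–72 h after start of infusion, stored -80 C; enantiomers quantified by enantioselective HPLC.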

[21] = AUC (0 to 72 hrs) in human treated with monohydroxy derivative of OXC at 200 mg, iv administered as single dose by high-performance liquid chromatography; assay type: ADME, organism-based; design: time < 72 hr, dose 200 mg, route intravenous; settings: plasma; procedure, shortened: as §6
[22] = Cmax in human treated with oxcarbazepine at 300 mg, po administered as one-film coated tablet by high-performance liquid chromatography; assay type: ADME, organism-based; design: dose 300 mg, route oral; settings: in vivo
Procedure, shortened: (§7)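 Healthy adults (6 male, 6 female), single 300 mg film-coated tablet by mouth, fasting, in a randomized two-way crossover with at least one week of washout. Venous heparinized blood was drawn at 0–72 h. Plasma was separated at 2200 g and stored at -80 °C. Non-enantioselective and enantioselective HPLC were used. Cmax/tmax were the observed peak; AUC was by linear trapezoidal rule.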

[23] = AUC (0 to 72 hrs) in human treated with monohydroxy derivative of OXC at 250 mg, iv administered as single dose by high-performance liquid chromatography; assay type: ADME, organism-based; design: dose 250 mg, time < 72 hr, route intravenous; settings: plasma; procedure, shortened: as §6
[24] = AUC (0 to 32/48 hrs) in human treated with oxcarbazepine at 300 mg, po administered as one-film coated tablet by high-performance liquid chromatography; assay type: ADME, organism-based; settings: plasma; procedure, shortened: as §7
[25] = Renal clearance in human treated with monohydroxy derivative of OXC at 250 mg, iv administered as infusion over 30 mins by high-performance liquid chromatography; assay type: ADME, organism-based, Kidney; settings: in vivo; procedure, shortened: as §2
[26] = Total plasma clearance in human treated with monohydroxy derivative of OXC at 250 mg, iv administered as single dose by high-performance liquid chromatography; assay type: ADME, organism-based; procedure, shortened: as §3
[27] = Volume of distribution at steady state in human treated with monohydroxy derivative of OXC at 250 mg, iv administered as infusion over 30 mins by high-performance liquid chromatography; assay type: ADME, organism-based; settings: in vivo, read-out: Vdss; procedure, shortened: as §2
[28] = Total plasma clearance in human treated with monohydroxy derivative of OXC at 200 mg, iv administered as single dose by high-performance liquid chromatography; assay type: ADME, organism-based; procedure, shortened: as §3
Plasma = assay: Drug level in human plasma at 400 mg, po; assay type: ADME, cell-free
[29] = AUC in human at 300 mg, po administered as one-film coated tablet by high-performance liquid chromatography; assay type: ADME, organism-based; settings: plasma; procedure, shortened: as §7
[30] = Oral bioavailability in human at 300 mg administered as one-film coated tablet by non-enantiospecific assay based high-performance liquid chromatography; assay type: ADME, organism-based; settings: in vivo; procedure, shortened: as §5
[31] = Tmax in human treated with monohydroxy derivative of OXC at 250 mg, iv administered as infusion over 30 mins by high-performance liquid chromatography; assay type: ADME, organism-based; settings: in vivo
Procedure, shortened: (§8)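 Healthy adults (6 male, 6 female) in an open randomized two-way crossover with at least one week washout. Venous heparinized plasma was sampled at 0, 5, 10, 15, 20, 25 and 30 min and at 1-72 h after the start of infusion, and stored at -80 C. Analytes were measured by non-enantioselective and enantioselective HPLC. Tmax is the observed time of peak concentration, reported as a median.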

[32] = Cmax in human treated with monohydroxy derivative of OXC at 250 mg, iv administered as infusion over 30 mins by high-performance liquid chromatography; assay type: ADME, organism-based; design: dose 250 mg, route intravenous; settings: in vivo; procedure, shortened: as §8
[33] = Cmax in human at 300 mg, po administered as one-film coated tablet by high-performance liquid chromatography; assay type: ADME, organism-based; design: dose 300 mg, route oral; settings: in vivo; procedure, shortened: as §7
[34] = Tmax in human at 300 mg, po administered as one-film coated tablet by high-performance liquid chromatography; assay type: ADME, organism-based; settings: in vivo; procedure, shortened: as §7

NC(=O)N1c2ccccc2C[C@H](O[C@@H]2O[C@H](C(=O)O)[C@@H](O)[C@H](O)[C@H]2O)c2ccccc21
dose excreted [1]: 38.8%
half-life [2]: 9.9 h
half-life [3]: 10.8 h

NC(=O)N1c2ccccc2CC(O)c2ccccc21 (racemic) [LICARBAZEPINE]
clearance [4]: 58.5 mL/min
CL renal [5]: 21.8 mL/min
dose excreted at 72 h [6]: 30.7%
clearance [7]: 90 mL/min
dose excreted at 72 h [8]: 24.3%
AUC at 0.5 h [9]: 261 µM·h
AUC(0-t) at 72 h [10]: 280 µM·h
CL renal [11]: 25 mL/min
CL renal [12]: 28.3 mL/min
AUC(0-t) at 72 h [13]: 109 µM·h
dose excreted at 72 h [14]: 42.8%
clearance [15]: 92 mL/min
AUC(0-t) at 72 h [16]: 142 µM·h

NC(=O)N1c2ccccc2C[C@H](O)c2ccccc21 [ESLICARBAZEPINE]
clearance [17]: 71.2 mL/min
dose excreted [1]: 21.8%
AUC(0-t) at 72 h [18]: 69 µM·h
CL renal [19]: 18.3 mL/min
half-life [20]: 10.6 h
AUC(0-t) at 72 h [21]: 92.2 µM·h
Cmax [22]: 11000 nM
AUC(0-t) at 72 h [23]: 192 µM·h
AUC at 48 h [24]: 241 µM·h
CL renal at 0.5 h [25]: 15 mL/min
clearance [26]: 42.7 mL/min
Vd [27]: 45.9 L
half-life [3]: 8.5 h
clearance [28]: 71.2 mL/min

NC(=O)N1c2ccccc2CC(=O)c2ccccc21 [OXCARBAZEPINE]
Drug uptake (Plasma): 2%
AUC [29]: 6.8 µM·h
bioavailability [30]: 99%
Tmax [31]: 0.5 h
Cmax [32]: 80 nM
Cmax [33]: 2000 nM
Tmax [34]: 1 h
